“And” between values parts separate entries of the source, which are not always exact repeats. Equal entries are not always repeated.
What was measured:
HEK-293T = experiment: Multiplex assay against HEK293T; assay type: toxicity, cell-based; details: human
Outline: (§1)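 At seeding, live cells were stained with Hoechst33342, BioTracker Green Microtubule Cytoskeleton Dye, MitoTracker Red and Annexin V Alexa Fluor 680. After compound addition they were imaged on a CQ1 microscope at 37°C and 5% CO2, and CellPathfinder machine-learning gating sorted them into Hoechst high-intensity objects or normal cells, with normal cells further split into healthy, pyknosed or fragmented nuclei and pyknosed cells into mitotic or apoptotic. Tubulin, mitochondrial-mass and membrane-permeability phenotypes are given as per cents of cells with healthy nuclei.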

U2OS = experiment: Multiplex assay against U2OS; assay type: toxicity, cell-based; details: human; outline: as §1
[1] = 24 h, 1 µM, compound concentration 1 uM
[2] = 24 h, 10 µM, compound concentration 10 uM
[3] = 48 h, 1 µM, compound concentration 1 uM
[4] = 48 h, 10 µM, compound concentration 10 uM
[5] = 12 h, 1 µM, compound concentration 1 uM
[6] = 12 h, 10 µM, compound concentration 10 uM

Compound: O=C(Nc1ccccc1Br)N[C@@H]1CCN(c2ccc(C(F)(F)F)cn2)C1 [SB-705498]
- Population Normal (%) (HEK-293T; [1]): 99.82% and 100%
- Population Tubulin-Different-Phenotype (%) (HEK-293T; [1]): 10.9% and 6.52%
- Population Apoptotic (%) (HEK-293T; [2]): 24.63% and 21.09%
- Population Fragmented Nuclei (%) (HEK-293T; [2]): 1.27% and 4.24%
- Population Hoechst High Intensity Objects (%) (HEK-293T; [2]): 0%
- Population Membrane Permeable-Phenotype (%) (HEK-293T; [2]): 0%
- Population Mitochondria Different-Phenotype (%) (HEK-293T; [2]): 24.71% and 20%
- Population Mitotic Cells (%) (HEK-293T; [2]): 75.37% and 78.91%
- Population Normal (%) (HEK-293T; [2]): 100%
- Population Pyknosed Nuclei (%) (HEK-293T; [2]): 34.01% and 77.58%
- Population Tubulin-Different-Phenotype (%) (HEK-293T; [2]): 37.65% and 16.67%
- Total Cell Count (HEK-293T; [2]): 394 and 165
- Population Apoptotic (%) (HEK-293T; [3]): 9.6% and 17.81%
- Population Fragmented Nuclei (%) (HEK-293T; [3]): 2.88% and 0.56%
- Population Healthy Nuclei (%) (HEK-293T; [3]): 86.22% and 58.66%
- Population Hoechst High Intensity Objects (%) (HEK-293T; [3]): 0%
- Population Membrane Permeable-Phenotype (%) (HEK-293T; [3]): 6.98% and 0.95%
- Population Mitochondria Different-Phenotype (%) (HEK-293T; [3]): 12.34% and 27.62%
- Population Mitotic Cells (%) (HEK-293T; [3]): 90.4% and 82.19%
- Population Normal (%) (HEK-293T; [3]): 100%
- Population Fragmented Nuclei (%) (HEK-293T; [4]): 1.84% and 0.57%
- Population Healthy Nuclei (%) (HEK-293T; [4]): 83.54% and 53.41%
- Population Hoechst High Intensity Objects (%) (HEK-293T; [4]): 0%
- Population Membrane Permeable-Phenotype (%) (HEK-293T; [4]): 4.13% and 5.32%
- Population Mitochondria Different-Phenotype (%) (HEK-293T; [4]): 29.2% and 45.74%
- Population Mitotic Cells (%) (HEK-293T; [4]): 95.28% and 80.25%
- Population Normal (%) (HEK-293T; [4]): 100%
- Population Apoptotic (%) (U2OS; [5]): 38.89% and 33.33%
- Population Fragmented Nuclei (%) (U2OS; [5]): 1.94% and 6.43%
- Population Healthy Nuclei (%) (U2OS; [5]): 84.95% and 83.04%
- Population Hoechst High Intensity Objects (%) (U2OS; [5]): 0%
- Population Membrane Permeable-Phenotype (%) (U2OS; [5]): 1.14% and 2.82%
- Population Mitochondria Different-Phenotype (%) (U2OS; [5]): 0% and 3.52%
- Population Mitotic Cells (%) (U2OS; [5]): 61.11% and 66.67%
- Population Normal (%) (U2OS; [5]): 100%
- Population Pyknosed Nuclei (%) (U2OS; [5]): 13.11% and 10.53%
- Population Tubulin-Different-Phenotype (%) (U2OS; [5]): 0.86% and 0%
- Total Cell Count (U2OS; [5]): 412 and 171
- Population Apoptotic (%) (U2OS; [6]): 43.24% and 36.84%
- Population Fragmented Nuclei (%) (U2OS; [6]): 0.5% and 3.7%
- Population Healthy Nuclei (%) (U2OS; [6]): 90.35% and 82.22%
- Population Hoechst High Intensity Objects (%) (U2OS; [6]): 0%
- Population Membrane Permeable-Phenotype (%) (U2OS; [6]): 0.55% and 5.41%
- Population Mitochondria Different-Phenotype (%) (U2OS; [6]): 0% and 21.62%
- Population Mitotic Cells (%) (U2OS; [6]): 56.76% and 63.16%
- Population Normal (%) (U2OS; [6]): 100%
- Population Pyknosed Nuclei (%) (U2OS; [6]): 9.16% and 14.07%
- Population Tubulin-Different-Phenotype (%) (U2OS; [6]): 1.64% and 3.6%
- Total Cell Count (U2OS; [6]): 404 and 135
- Population Apoptotic (%) (U2OS; [1]): 45.28% and 27.59%
- Population Fragmented Nuclei (%) (U2OS; [1]): 2.03% and 4.69%
- Population Healthy Nuclei (%) (U2OS; [1]): 88.17% and 81.69%
- Population Hoechst High Intensity Objects (%) (U2OS; [1]): 0.18% and 0%
- Population Membrane Permeable-Phenotype (%) (U2OS; [1]): 0.21% and 2.87%
- Population Mitochondria Different-Phenotype (%) (U2OS; [1]): 0% and 10.34%
- Population Mitotic Cells (%) (U2OS; [1]): 54.72% and 72.41%
- Population Normal (%) (U2OS; [1]): 99.82% and 100%
- Population Pyknosed Nuclei (%) (U2OS; [1]): 9.8% and 13.62%
- Population Tubulin-Different-Phenotype (%) (U2OS; [1]): 0.84% and 0%
- Total Cell Count (U2OS; [1]): 542 and 213
- Population Apoptotic (%) (U2OS; [2]): 39.24% and 21.05%
- Population Fragmented Nuclei (%) (U2OS; [2]): 0.86% and 1.8%
- Population Healthy Nuclei (%) (U2OS; [2]): 85.49% and 86.83%
- Population Hoechst High Intensity Objects (%) (U2OS; [2]): 0%
- Population Membrane Permeable-Phenotype (%) (U2OS; [2]): 1.82% and 4.14%
- Population Mitotic Cells (%) (U2OS; [2]): 60.76% and 78.95%
- Population Normal (%) (U2OS; [2]): 100%
- Population Pyknosed Nuclei (%) (U2OS; [2]): 13.64% and 11.38%
- Population Tubulin-Different-Phenotype (%) (U2OS; [2]): 2.83% and 1.38%
- Population Apoptotic (%) (U2OS; [3]): 41.75% and 51.28%
- Population Fragmented Nuclei (%) (U2OS; [3]): 3.31% and 2.67%
- Population Healthy Nuclei (%) (U2OS; [3]): 86.67% and 86.93%
- Population Hoechst High Intensity Objects (%) (U2OS; [3]): 0%
- Population Membrane Permeable-Phenotype (%) (U2OS; [3]): 0.9% and 2.76%
- Population Mitochondria Different-Phenotype (%) (U2OS; [3]): 0% and 4.29%
- Population Mitotic Cells (%) (U2OS; [3]): 58.25% and 48.72%
- Population Normal (%) (U2OS; [3]): 100%
- Population Pyknosed Nuclei (%) (U2OS; [3]): 10.02% and 10.4%
- Population Tubulin-Different-Phenotype (%) (U2OS; [3]): 0.9% and 0.92%
- Total Cell Count (U2OS; [3]): 1028 and 375
- Population Apoptotic (%) (U2OS; [4]): 52.22% and 32.26%
- Population Fragmented Nuclei (%) (U2OS; [4]): 1.85% and 1.83%
- Population Healthy Nuclei (%) (U2OS; [4]): 89.37% and 86.81%
- Population Hoechst High Intensity Objects (%) (U2OS; [4]): 0.1% and 0%
- Population Membrane Permeable-Phenotype (%) (U2OS; [4]): 1.09% and 4.64%
- Population Mitochondria Different-Phenotype (%) (U2OS; [4]): 0.22% and 8.02%
- Population Mitotic Cells (%) (U2OS; [4]): 47.78% and 67.74%
- Population Normal (%) (U2OS; [4]): 99.9% and 100%
- Population Pyknosed Nuclei (%) (U2OS; [4]): 8.78% and 11.36%
- Population Tubulin-Different-Phenotype (%) (U2OS; [4]): 2.07% and 1.27%

Reference: ChEMBL document CHEMBL5724801, “EUbOPEN Chemogenomics Library - Multiplex” (2024)
